Experimental data as given in ChEMBL document CHEMBL1134377, “New synthesis of benzo-delta-carbolines, cryptolepines, and their salts: in vitro cytotoxic, antiplasmodial, and antitrypanosomal activities of delta-carbolines, benzo-delta-carbolines, and cryptolepines” (J Med Chem, 2001).

Test system: L6
Experiment: In vitro cytotoxicity against L6 cells
Format: functional, cell-based, Rattus norvegicus
Conditions: Rattus norvegicus, L6

SMILES	IC50 [µM]
c1csc(-c2cnc3c(c2)[nH]c2ccccc23)c1	54
C[n+]1c2ccccc2cc2[nH]c3ccccc3c21.O=S(=O)([O-])C(F)(F)F	8.1
CC(C)c1c2nc3ccccc3c-2n(C)c2ccccc12	23.8
Cc1c2nc3ccccc3c-2n(C)c2ccccc12	3.7
CCc1c2nc3ccccc3c-2[nH]c2ccccc12	21.5
CC(C)c1c2ccccc2[n+](C)c2c1[nH]c1ccccc12.O=S(=O)([O-])C(F)(F)F	15.1
Cc1c2nc3ccccc3c-2[nH]c2ccccc12	18.9
c1ccc2nc(-c3cc[nH]c4c5ccccc5nc3-4)ccc2c1	41.6
c1ccc(-c2cc[nH]c3c4ccccc4nc2-3)cc1	14.3
c1ccc2c(c1)[nH]c1cccnc12	229
c1ccc(-c2c[nH]c3c4ccccc4nc-3c2-c2ccccc2)cc1	> 156
Oc1ccc2[nH]c3cccnc3c2c1	235
Cc1c2ccccc2[n+](C)c2c1[nH]c1ccccc12.O=S(=O)([O-])C(F)(F)F	1.4
Cc1cc[nH]c2c3ccccc3nc1-2	82.4
c1csc(-c2ccnc3c2[nH]c2ccccc23)c1	1.8
Cc1c(-c2ccccc2)c[nH]c2c3ccccc3nc1-2	21.3
c1ccc(-c2cc[nH]c3c4ccccc4nc2-3)nc1	75.1
C[n+]1cccc2[nH]c3ccccc3c21.[Cl-]	> 230
Cn1cccc2nc3ccccc3c1-2	> 220
Nc1ccccc1-c1c[nH]c2c3ccccc3nc-2c1	14.3

Test system: not listed separately
Experiment: In vitro cell survival assay on cancer KB cell lines
Format: functional, cell-based, Homo sapiens
Conditions: Homo sapiens, KB
Method in brief: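 KB oral epidermoid carcinoma cells in MEM with 10% FCS, 25 000 cells/well; serial dilutions (DMSO or water) added at plating; 3 days at 37 °C, 5% CO2; viability by neutral red uptake 8-16 h, SDS lysis, absorbance 540 nm.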

SMILES	IC50 [µM]
CC(C)c1c2nc3ccccc3c-2n(C)c2ccccc12	6.5
Cc1c2nc3ccccc3c-2n(C)c2ccccc12	0.53
CCc1c2nc3ccccc3c-2[nH]c2ccccc12	40
Cc1c2nc3ccccc3c-2[nH]c2ccccc12	40

Same assay, conditions: kb

SMILES	IC50 [µM]
CC(C)c1c2ccccc2[n+](C)c2c1[nH]c1ccccc12.O=S(=O)([O-])C(F)(F)F	6.4
Cc1c2ccccc2[n+](C)c2c1[nH]c1ccccc12.O=S(=O)([O-])C(F)(F)F	0.57

Test system: Plasmodium falciparum
Experiment: Antiplasmodial activity against chloroquine-resistant Plasmodium falciparum K1
Format: functional, organism-based
Conditions: Plasmodium falciparum
Method in brief: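 K1 strain kept in continuous culture on human erythrocytes. Asynchronous cultures (1% parasitemia, 1% final hematocrit) exposed to serial dilutions of drug (DMSO stocks; final DMSO ≤0.2%) for 24 h at 37 °C. 0.5 µCi [3H]hypoxanthine per well was then added for a further 24 h. Inhibition is incorporation versus untreated controls on the same plate. IC50 taken from concentration-response curves, mean ± SD of several independent experiments.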

SMILES	IC50 [µM]
c1csc(-c2cnc3c(c2)[nH]c2ccccc23)c1	16.8
C[n+]1c2ccccc2cc2[nH]c3ccccc3c21.O=S(=O)([O-])C(F)(F)F	0.33
CC(C)c1c2nc3ccccc3c-2n(C)c2ccccc12	2.2
Cc1c2nc3ccccc3c-2n(C)c2ccccc12	0.101
CCc1c2nc3ccccc3c-2[nH]c2ccccc12	30.9
CC(C)c1c2ccccc2[n+](C)c2c1[nH]c1ccccc12.O=S(=O)([O-])C(F)(F)F	1.3
Cc1c2nc3ccccc3c-2[nH]c2ccccc12	74.6
c1ccc2nc(-c3cc[nH]c4c5ccccc5nc3-4)ccc2c1	16.3
c1ccc(-c2cc[nH]c3c4ccccc4nc2-3)cc1	38.5
c1ccc2c(c1)[nH]c1cccnc12	104
c1ccc(-c2c[nH]c3c4ccccc4nc-3c2-c2ccccc2)cc1	259
Oc1ccc2[nH]c3cccnc3c2c1	56.5
Cc1c2ccccc2[n+](C)c2c1[nH]c1ccccc12.O=S(=O)([O-])C(F)(F)F	0.062
Cc1cc[nH]c2c3ccccc3nc1-2	45.6
c1csc(-c2ccnc3c2[nH]c2ccccc23)c1	14.8
Cc1c(-c2ccccc2)c[nH]c2c3ccccc3nc1-2	23.6
c1ccc(-c2cc[nH]c3c4ccccc4nc2-3)nc1	33.1
C[n+]1cccc2[nH]c3ccccc3c21.[Cl-]	1.6
Cn1cccc2nc3ccccc3c1-2	2.2
Nc1ccccc1-c1c[nH]c2c3ccccc3nc-2c1	29.3

Test system: Plasmodium falciparum
Experiment: Selectivity index against Plasmodium falciparum
Format: functional
Conditions: not given

SMILES	IS
c1csc(-c2cnc3c(c2)[nH]c2ccccc23)c1	3.2
C[n+]1c2ccccc2cc2[nH]c3ccccc3c21.O=S(=O)([O-])C(F)(F)F	24.5
CC(C)c1c2nc3ccccc3c-2n(C)c2ccccc12	10.6
Cc1c2nc3ccccc3c-2n(C)c2ccccc12	41.9
CCc1c2nc3ccccc3c-2[nH]c2ccccc12	0.7
CC(C)c1c2ccccc2[n+](C)c2c1[nH]c1ccccc12.O=S(=O)([O-])C(F)(F)F	12.6
Cc1c2nc3ccccc3c-2[nH]c2ccccc12	0.25
c1ccc2nc(-c3cc[nH]c4c5ccccc5nc3-4)ccc2c1	2.6
c1ccc(-c2cc[nH]c3c4ccccc4nc2-3)cc1	0.4
c1ccc2c(c1)[nH]c1cccnc12	2.2
c1ccc(-c2c[nH]c3c4ccccc4nc-3c2-c2ccccc2)cc1	>0.6
Oc1ccc2[nH]c3cccnc3c2c1	4.2
Cc1c2ccccc2[n+](C)c2c1[nH]c1ccccc12.O=S(=O)([O-])C(F)(F)F	22.5
Cc1cc[nH]c2c3ccccc3nc1-2	1.8
c1csc(-c2ccnc3c2[nH]c2ccccc23)c1	0.12
Cc1c(-c2ccccc2)c[nH]c2c3ccccc3nc1-2	0.9
c1ccc(-c2cc[nH]c3c4ccccc4nc2-3)nc1	2.3
C[n+]1cccc2[nH]c3ccccc3c21.[Cl-]	> 138
Cn1cccc2nc3ccccc3c1-2	>100
Nc1ccccc1-c1c[nH]c2c3ccccc3nc-2c1	0.5

Test system: Trypanosoma cruzi
Experiment: Antitrypanosomal activity against (Trypanosoma cruzi) trypomastigotes (concentration of compound tested on trypomastigote motility)
Format: functional, organism-based
Conditions: Trypanosoma cruzi
Method in brief: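 Tulahuen LacZ clone 4 trypomastigotes harvested from infected murine L6 muscle cell cultures; 2-fold drug dilutions from 200 to 1.5 µM, 48 h; motility scored by microscopy; value is concentration with no detectable motility effect, mean of 2 independent experiments.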

SMILES	IC50 [µM]
c1csc(-c2cnc3c(c2)[nH]c2ccccc23)c1	200
C[n+]1c2ccccc2cc2[nH]c3ccccc3c21.O=S(=O)([O-])C(F)(F)F	50
CCc1c2nc3ccccc3c-2[nH]c2ccccc12	6.25
CC(C)c1c2ccccc2[n+](C)c2c1[nH]c1ccccc12.O=S(=O)([O-])C(F)(F)F	12.5
Cc1c2nc3ccccc3c-2[nH]c2ccccc12	25
c1ccc2nc(-c3cc[nH]c4c5ccccc5nc3-4)ccc2c1	100
c1ccc(-c2cc[nH]c3c4ccccc4nc2-3)cc1	25
c1ccc2c(c1)[nH]c1cccnc12	100
c1ccc(-c2c[nH]c3c4ccccc4nc-3c2-c2ccccc2)cc1	100
Oc1ccc2[nH]c3cccnc3c2c1	200
Cc1c2ccccc2[n+](C)c2c1[nH]c1ccccc12.O=S(=O)([O-])C(F)(F)F	12.5
Cc1cc[nH]c2c3ccccc3nc1-2	100
c1csc(-c2ccnc3c2[nH]c2ccccc23)c1	200
Cc1c(-c2ccccc2)c[nH]c2c3ccccc3nc1-2	6.25
c1ccc(-c2cc[nH]c3c4ccccc4nc2-3)nc1	25
C[n+]1cccc2[nH]c3ccccc3c21.[Cl-]	200
Cn1cccc2nc3ccccc3c1-2	200
Nc1ccccc1-c1c[nH]c2c3ccccc3nc-2c1	50

Test system: Trypanosoma cruzi
Experiment: Antitrypanosomal activity against Trypanosoma cruzi amastigotes
Format: functional, organism-based
Conditions: Trypanosoma cruzi

SMILES	IC50 [µM]
c1csc(-c2cnc3c(c2)[nH]c2ccccc23)c1	8.4
C[n+]1c2ccccc2cc2[nH]c3ccccc3c21.O=S(=O)([O-])C(F)(F)F	0.125
CCc1c2nc3ccccc3c-2[nH]c2ccccc12	5.7
CC(C)c1c2ccccc2[n+](C)c2c1[nH]c1ccccc12.O=S(=O)([O-])C(F)(F)F	3.3
Cc1c2nc3ccccc3c-2[nH]c2ccccc12	4.7
c1ccc2nc(-c3cc[nH]c4c5ccccc5nc3-4)ccc2c1	6.4
c1ccc(-c2cc[nH]c3c4ccccc4nc2-3)cc1	11.9
c1ccc2c(c1)[nH]c1cccnc12	23.5
c1ccc(-c2c[nH]c3c4ccccc4nc-3c2-c2ccccc2)cc1	108
Oc1ccc2[nH]c3cccnc3c2c1	122
Cc1c2ccccc2[n+](C)c2c1[nH]c1ccccc12.O=S(=O)([O-])C(F)(F)F	0.074
Cc1cc[nH]c2c3ccccc3nc1-2	10.4
c1csc(-c2ccnc3c2[nH]c2ccccc23)c1	1.8
Cc1c(-c2ccccc2)c[nH]c2c3ccccc3nc1-2	1.9
c1ccc(-c2cc[nH]c3c4ccccc4nc2-3)nc1	18.8
C[n+]1cccc2[nH]c3ccccc3c21.[Cl-]	192
Cn1cccc2nc3ccccc3c1-2	258
Nc1ccccc1-c1c[nH]c2c3ccccc3nc-2c1	11.2

Test system: Trypanosoma cruzi
Experiment: Antitrypanosomal activity against Trypanosoma cruzi epimastigotes
Format: functional, organism-based
Conditions: Trypanosoma cruzi

SMILES	IC50 [µM]
c1csc(-c2cnc3c(c2)[nH]c2ccccc23)c1	6.8
C[n+]1c2ccccc2cc2[nH]c3ccccc3c21.O=S(=O)([O-])C(F)(F)F	1.3
CCc1c2nc3ccccc3c-2[nH]c2ccccc12	2.8
CC(C)c1c2ccccc2[n+](C)c2c1[nH]c1ccccc12.O=S(=O)([O-])C(F)(F)F	0.73
Cc1c2nc3ccccc3c-2[nH]c2ccccc12	3.9
c1ccc2nc(-c3cc[nH]c4c5ccccc5nc3-4)ccc2c1	26.4
c1ccc(-c2cc[nH]c3c4ccccc4nc2-3)cc1	11.1
c1ccc2c(c1)[nH]c1cccnc12	23.2
c1ccc(-c2c[nH]c3c4ccccc4nc-3c2-c2ccccc2)cc1	> 312
Oc1ccc2[nH]c3cccnc3c2c1	129
Cc1c2ccccc2[n+](C)c2c1[nH]c1ccccc12.O=S(=O)([O-])C(F)(F)F	0.3
Cc1cc[nH]c2c3ccccc3nc1-2	6.6
c1csc(-c2ccnc3c2[nH]c2ccccc23)c1	11.2
Cc1c(-c2ccccc2)c[nH]c2c3ccccc3nc1-2	2.3
c1ccc(-c2cc[nH]c3c4ccccc4nc2-3)nc1	58.4
C[n+]1cccc2[nH]c3ccccc3c21.[Cl-]	428
Cn1cccc2nc3ccccc3c1-2	> 550
Nc1ccccc1-c1c[nH]c2c3ccccc3nc-2c1	10.4

Test system: Trypanosoma cruzi
Experiment: Index of selectivity was determined in Trypanosoma cruzi
Format: functional
Conditions: not given
Method in brief: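 Ratio of IC50 on L6 cells to IC50 on intracellular amastigote proliferation of T. cruzi.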

SMILES	IS
c1csc(-c2cnc3c(c2)[nH]c2ccccc23)c1	6.4
C[n+]1c2ccccc2cc2[nH]c3ccccc3c21.O=S(=O)([O-])C(F)(F)F	64.8
CCc1c2nc3ccccc3c-2[nH]c2ccccc12	3.8
CC(C)c1c2ccccc2[n+](C)c2c1[nH]c1ccccc12.O=S(=O)([O-])C(F)(F)F	4.6
Cc1c2nc3ccccc3c-2[nH]c2ccccc12	4
c1ccc2nc(-c3cc[nH]c4c5ccccc5nc3-4)ccc2c1	6.5
c1ccc(-c2cc[nH]c3c4ccccc4nc2-3)cc1	1.2
c1ccc2c(c1)[nH]c1cccnc12	9.7
c1ccc(-c2c[nH]c3c4ccccc4nc-3c2-c2ccccc2)cc1	>1.5
Oc1ccc2[nH]c3cccnc3c2c1	1.9
Cc1c2ccccc2[n+](C)c2c1[nH]c1ccccc12.O=S(=O)([O-])C(F)(F)F	18.9
Cc1cc[nH]c2c3ccccc3nc1-2	7.9
c1csc(-c2ccnc3c2[nH]c2ccccc23)c1	1
Cc1c(-c2ccccc2)c[nH]c2c3ccccc3nc1-2	11.2
c1ccc(-c2cc[nH]c3c4ccccc4nc2-3)nc1	4
C[n+]1cccc2[nH]c3ccccc3c21.[Cl-]	>1
Cn1cccc2nc3ccccc3c1-2	>1
Nc1ccccc1-c1c[nH]c2c3ccccc3nc-2c1	1.3
